Screening results as filed in PubChem.
KCNK9 block: KCNK9 potassium channel inhibitors, primary screen, HEK293 cells, thallium flux | B-score at 10 µM | AID 488922, 2010 | 310,000 compounds, 1.2% hits | Potassium channel subfamily K member 9 (Homo sapiens), Q9NPC2 | FluxOR thallium flux fluorescence; hits give low values;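 active = ratio B-score over 3 SD below the library mean, with starting fluorescence within 5 SD of its mean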;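 note: negative B-score means less thallium flux so channel inhibition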
Target sequence (Q9NPC2 whole entry, looked up): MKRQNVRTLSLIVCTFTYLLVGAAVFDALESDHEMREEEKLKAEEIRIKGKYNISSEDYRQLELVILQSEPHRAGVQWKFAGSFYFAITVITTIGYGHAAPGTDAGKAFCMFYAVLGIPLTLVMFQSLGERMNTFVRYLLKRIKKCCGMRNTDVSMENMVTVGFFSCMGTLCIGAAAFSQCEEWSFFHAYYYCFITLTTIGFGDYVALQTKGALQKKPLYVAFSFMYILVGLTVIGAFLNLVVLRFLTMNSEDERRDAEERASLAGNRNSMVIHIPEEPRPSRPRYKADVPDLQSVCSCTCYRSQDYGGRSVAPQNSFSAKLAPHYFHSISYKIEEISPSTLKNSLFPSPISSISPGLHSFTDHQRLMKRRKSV
KCNK3 inh: human KCNK3 channel inhibitors, primary screen, CHO cells, FluxOR thallium flux, B-score; Potassium channel subfamily K member 3 (Homo sapiens), O14649; FluxOR fluorescence; hits give low values; B-score at 10 µM; 340,000 compounds, 0.84% hits; AID 602410, 2012;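 active = B-score under library mean minus 4 SD, starting fluorescence ratio at most library mean plus 5 SD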;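 note: more negative B-score means stronger inhibition of thallium flux through KCNK3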
Kir21 block: inhibitors of mouse Kir2.1 inward-rectifier potassium channel; Inward rectifier potassium channel 2 (Mus musculus), P35561; HEK293-Kir2.1, FluxOR thallium flux fluorescence; hits give low values; B-score at 10 µM; 310,000 compounds, 0.85% hits;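 active = fluorescence ratio B-score at or below minus 3 SD of library scores, with starting-brightness B-score within 2 SD, cut at about -4.2 in these data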;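 note: channel flux triggered by added potassium and thallium sulfate stimulus; B-score of peak minus minimum fluorescence over baseline after thallium stimulus; more negative B-score means stronger Kir2.1 block with less thallium influx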
KCNQ1 inh: inhibitors of human KCNQ1 channel, primary screen, cell-based, thallium flux, high-throughput; Potassium voltage-gated channel subfamily KQT member 1 (Homo sapiens), P51787; CHO-K1 KCNQ1, FluxOR thallium flux fluorescence; hits give high values; B-score at 10 µM; 310,000 compounds, 1.3% hits; AID 2642, 2010;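 active = compounds whose thallium flux B-score, printed positive for inhibition, exceeds three library SD while starting fluorescence stays within three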;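 note: channel opened by potassium depolarization with thallium stimulus after 20 min compound exposure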
hERG rescue: hERG rescue from dofetilide block, primary screen, cell-based, CHO-hERG, FluxOR thallium flux, dofetilide IC70 | activation (rescue from dofetilide block), less the hit threshold, % at 10 µM | 310,000 compounds, 0.51% hits | dofetilide IC70 present | Voltage-gated inwardly rectifying potassium channel KCNH2 (Homo sapiens), Q12809;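 active = activation above the mean of controls blocked by dofetilide plus 5 SD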;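 note: thallium influx through hERG after potassium depolarization seen as dye fluorescence rise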
KCNQ1 act: potentiators or activators of KCNQ1 channel, primary screen, cell-based, thallium flux, high-throughput. 310,000 compounds, 0.35% hits. Potassium voltage-gated channel subfamily KQT member 1 (Homo sapiens), P51787. CHO-K1 KCNQ1, thallium flux FluxOR fluorescence; hits give high values. B-score at 10 µM. AID 2648, 2010;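 active = fluorescence ratio B-score, a plate-corrected score, at least three library SD, with initial intensity B-score within 5 SD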
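System: Stable KCNQ1 CHO-K1 line | Incubation: 90 min dye loading and 20 min compound exposure, both at room temperature | Measure: Ratio B score | Medium: Assay buffer for compound exposure, DMSO matched across wells | Compound dosing: Single-concentration screen | Probe or stimulus: K+/Tl+ depolarizing stimulus | Measured by: Kinetic FluxOR fluorescence, 10 s baseline plus 110 s post-stimulus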
KCNK9 block conf: KCNK9 potassium channel inhibitors, confirmation, HEK293 cells, thallium flux, duplicate. inhibition, % at 10 µM. shares compounds with KCNK9 block. FluxOR thallium flux fluorescence. 4,900 compounds, 43% hits. AID 492992, 2010;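 active = thallium signal inhibited by more than 5 SD of the compound-free buffer control wells, on both duplicate plates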;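 note: 0% = assay buffer control wells without compound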
Kir21 sel: mouse Kir2.1 channel inhibition, confirmation, selectivity assay for KCNK9 modulator project, cell-based, HEK293, thallium flux | shares compounds with KCNK9 block | Kir2.1 cells, FluxOR thallium flux fluorescence | inhibition, % at 10 µM | 4,900 compounds, 4% hits;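 active = thallium signal drop more than 5 SD beyond the mean of the no-compound control wells, seen in both duplicate plates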;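 note: signal is fluorescence rise after thallium addition divided by baseline fluorescence; plate controls were assay buffer only for no effect and full block by chlorpromazine control for full effect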
KCNK9 uninduced: thallium flux in non-induced HEK293 cells, confirmation, counter-screen for KCNK9 inhibitor project, cell-based, second counter screen, non-induced KCNK9-HEK293; shares compounds with KCNK9 block; FluxOR thallium flux; inhibition, % at 10 µM; 4,900 compounds, 40% hits; AID 492997, 2010;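 active = thallium signal drop beyond 5 SD of the untreated control mean, on both duplicate plates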;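 note: plate controls were buffer only IC0 wells for no effect and SID17386958 at its maximal inhibitory level for full effect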
* marks the source's active call; other numbers are inactive results; i = inactive; nt = no result given. Compounds with a hit are over-represented: about 3.8% of the library has one in this group of screens.

SMILES	KCNK9 block	KCNK3 inh	Kir21 block	KCNQ1 inh	hERG rescue	KCNQ1 act	KCNK9 block conf	Kir21 sel	KCNK9 uninduced
Cc1nn(Cc2cccc3ccccc23)c(C)c1NC(=O)c1cccnc1	i	i	0.8	i	-5.5	i	nt	nt	nt
CC1(C)NC(=O)N(CC(O)COc2ccccc2C(=O)Nc2ccccc2)C1=O (configuration not stated)	-14.7*	i	-0.45	i	-6.0	i	58.0%*	i	i
COc1cccc(OC)c1OCCCN1CCC(Cc2ccccc2)CC1	i	i	-1.35	i	-10.2	i	i	i	i
Cc1ccccc1CN(CC(=O)Nc1cccc([N+](=O)[O-])c1)S(=O)(=O)c1ccc(Cl)cc1	i	i	-0.01	9*	-10.2	i	i	i	i
O=C(NCC(c1ccco1)N1CCc2ccccc2C1)c1ccc(Br)cc1 (configuration not stated)	i	i	-2.81	i	-9.7	i	i	i	35.0%*
Cc1cccc(C)c1OCC(O)CN1CCc2ccccc2C1 (configuration not stated)	i	i	0.46	i	-10.6	i	nt	nt	nt
Cc1ccc(C)c(CN2CCNC2=O)c1	i	i	-0.18	i	-8.4	i	nt	nt	nt
CC1CCC(C(C)C)C(OC(=O)Cn2c(-c3ccccc3)[n+](C)c3ccccc32)C1 (configuration not stated)	-8.77*	i	-7.64*	i	-24.7	i	64.5%*	73.5%*	i
CCOC(=O)COc1nc(-c2ccco2)cc(-c2ccco2)c1C#N	-10.5*	i	-0.94	i	-1.8	i	67.0%*	i	36.0%*
Cc1nc(SCc2ccc([N+](=O)[O-])cc2)nc2ccccc12	i	i	-0.38	i	-12.6	i	nt	nt	nt
CCC(=O)NC(=S)NNC(=O)c1ccc(O)cc1	-8.22*	i	-0.84	i	-5.5	i	i	i	27.0%*
CC(C)CNC(=O)c1oc2ccccc2c1COc1ccccc1	i	i	-2.13	i	-9.2	i	i	i	i
COc1ccc(C(C)(C)C)cc1NC(=O)CNc1cccc2ccccc12	i	i	-0.67	i	-13.5	i	i	i	i
COc1ccc(C(=O)/C(=C/O)N=Nc2ccc(F)cc2)cc1	-12*	i	-0.05	i	-11.9	i	i	i	i
Cc1nn(-c2ccccc2)c(C)c1NC(=O)c1ccc(S(=O)(=O)N2CCCC2)cc1	i	i	1.91	i	-0.8	i	nt	nt	nt
N#C/C(=C\c1ccc(O)cc1)C(=O)N1CCCC1	i	i	0.74	i	-7.7	i	nt	nt	nt
c1ccc(C(c2nnnn2Cc2ccco2)N2CCN(c3nc4ccccc4s3)CC2)cc1 (configuration not stated)	-8.18*	i	0.58	i	-11.1	i	41.5%*	i	28.0%*
Cc1nnc(N2C(=O)C(=O)/C(=C(/O)c3ccc4c(c3)CC(C)O4)C2c2ccccc2F)s1 (configuration not stated)	i	i	0.67	i	-4.2	i	nt	nt	nt
CCN(N=Nc1cccc([N+](=O)[O-])c1)c1cccc([N+](=O)[O-])c1	-11.2*	i	-1.52	i	-11.2	i	59.0%*	i	40.5%*
CCOC(=O)c1sc(NC(=O)CSc2n[nH]c(-c3ccccc3)n2)c(C#N)c1C	i	i	0.22	i	-18.9	i	nt	nt	nt
NS(=O)(=O)c1ccc(NC(=S)Nc2ccn(Cc3cccc4ccccc34)n2)cc1	i	i	-1.12	i	-3.7	i	i	i	i
CN1CCN(S(=O)(=O)c2ccc3c(c2)CC(=O)N3C)CC1	-10.1*	i	2.98	i	-6.8	i	35.0%*	i	i
CC(Oc1ccccc1)C(=O)Nc1ccc(S(=O)(=O)N2CCN(C)CC2)cc1 (configuration not stated)	i	i	-0.18	i	-6.4	i	nt	nt	nt
COc1ccc(CN(CCC(c2ccccc2)c2ccco2)C(=O)c2ccco2)cc1 (configuration not stated)	-13.2*	i	-0.19	i	-17.4	i	50.5%*	i	29.0%*
CSC(=CC(=O)c1ccc(F)cc1)SC	i	i	0.48	i	-8.8	i	nt	nt	nt
SMILES	KCNK9 block	KCNK3 inh	Kir21 block	KCNQ1 inh	hERG rescue	KCNQ1 act	KCNK9 block conf	Kir21 sel	KCNK9 uninduced
COc1ccc(S(=O)(=O)N2CCCCCC2)cc1NC(=O)c1ccccc1	i	i	-0.03	i	-5.7	i	nt	nt	nt
CCC(C)NC(=O)c1c(-c2cc(Cl)c(OC)c(Cl)c2)noc1C (configuration not stated)	i	i	0.03	i	2.5	i	nt	nt	nt
Clc1ccc(-c2ccc(-c3nn4c(-c5ccco5)nnc4s3)o2)cc1	-9.76*	i	0.29	i	-9.1	i	40.0%*	i	i
Brc1ccc(-c2nn3c(-c4ccco4)nnc3s2)o1	i	i	-0.11	i	-7.0	i	nt	nt	nt
COc1c(C)cc(C(=O)C2CCCN(C(=O)c3cccc(-n4cccn4)c3)C2)cc1C (configuration not stated)	i	i	-0.31	i	-17.1	i	i	i	i
COc1ccc(C(=O)Oc2ccc3ccc(=O)oc3c2)cc1	-13.3*	i	1.07	i	-2.9	i	64.0%*	i	27.0%*
Cc1ccc2c(c1)C(c1ccc(N3CCOCC3)cc1)=NNC(c1cccs1)=N2	i	i	1.18	i	-9.7	i	nt	nt	nt
Cc1cc[n+](-c2[nH]c(=O)sc2/C=N/NC([S-])=Nc2ccccc2)cc1C	i	i	0	i	-10.0	i	nt	nt	nt
COc1cc(C)ccc1OCc1cc(C(=O)N2CCC(c3ccc(F)cc3)C2)no1 (configuration not stated)	i	i	0.71	i	-7.5	i	i	i	i
Cc1ccnc(Nc2nc(-c3c(C)nc4sccn34)cs2)c1	-16.6*	i	4.05	i	-13.9	i	40.0%*	i	28.0%*
CCOc1ccc(OCCOCCOc2ccccc2Cl)cc1	i	i	-0.08	i	-7.7	i	i	i	i
